Reference: ChEMBL document CHEMBL3425484, “Novel N-benzenesulfonyl sophocarpinol derivatives as coxsackie B virus inhibitors” (ACS Med Chem Lett, 2015)

Key:
[1] = Cytotoxicity against african green monkey Vero cells assessed as inhibition of cell growth after 24 hrs by CPE assay; assay type: cell-based; conditions: chlorocebus sabaeus, read-out: TC50
[2] = system: Coxsackievirus; test: Antiviral activity against Coxsackievirus B3 infected in african green monkey Vero cells assessed as reduction in viral-induced cytopathic effect; assay type: functional, organism-based
Summary of the method: (§1)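 Vero (African green monkey kidney) cells were infected with the CVB subtype and scored by viral cytopathogenic effect (CPE) reduction, with ribavirin as the positive control. IC50 is the concentration that inhibits CVB growth by 50%.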

[3] = Selectivity index, ratio of TC50 for african green monkey Vero cells to IC50 for Coxsackievirus B3 infected in african green monkey Vero cells; assay type: toxicity, cell-based; conditions: read-out: Selectivity Index
Summary of the method: (§2)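 SI is calculated as TC50 (50% inhibition of Vero cell growth) divided by IC50 (50% inhibition of the respective CVB subtype's growth, from the CPE assay in Vero cells, ribavirin as positive control).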

[4] = system: Coxsackievirus; test: Antiviral activity against Coxsackievirus B1 infected in african green monkey Vero cells assessed as reduction in viral-induced cytopathic effect; assay type: functional, organism-based; summary of the method: as §1
[5] = system: Coxsackievirus; test: Antiviral activity against Coxsackievirus B2 infected in african green monkey Vero cells assessed as reduction in viral-induced cytopathic effect; assay type: functional, organism-based; summary of the method: as §1
[6] = system: Coxsackievirus; test: Antiviral activity against Coxsackievirus B5 infected in african green monkey Vero cells assessed as reduction in viral-induced cytopathic effect; assay type: functional, organism-based; summary of the method: as §1
[7] = system: Coxsackievirus; test: Antiviral activity against Coxsackievirus B6 infected in african green monkey Vero cells assessed as reduction in viral-induced cytopathic effect; assay type: functional, organism-based; summary of the method: as §1
[8] = Selectivity index, ratio of TC50 for african green monkey Vero cells to IC50 for Coxsackievirus B1 infected in african green monkey Vero cells; assay type: toxicity, cell-based; conditions: read-out: Selectivity Index; summary of the method: as §2
[9] = Selectivity index, ratio of TC50 for african green monkey Vero cells to IC50 for Coxsackievirus B2 infected in african green monkey Vero cells; assay type: toxicity, cell-based; conditions: read-out: Selectivity Index; summary of the method: as §2
[10] = Selectivity index, ratio of TC50 for african green monkey Vero cells to IC50 for Coxsackievirus B5 infected in african green monkey Vero cells; assay type: toxicity, cell-based; conditions: read-out: Selectivity Index; summary of the method: as §2
[11] = Selectivity index, ratio of TC50 for african green monkey Vero cells to IC50 for Coxsackievirus B6 infected in african green monkey Vero cells; assay type: toxicity, cell-based; conditions: read-out: Selectivity Index; summary of the method: as §2

Structure (SMILES) | CC50 at 24 h [1] | IC50 [2] | selectivity ratio [3] | IC50 [4] | IC50 [5] | IC50 [6] | IC50 [7] | selectivity ratio [8] | selectivity ratio [9] | selectivity ratio [10] | selectivity ratio [11]
O=[N+]([O-])c1ccccc1S(=O)(=O)N1C[C@@H]2CCCN3CCC[C@@H]([C@H]23)[C@H]1/C=C\CCO | 354000 nM | 2310 nM | 153 | 1460 nM | 1440 nM | 3630 nM | 620 nM | 116 | 117 | 46.8 | 276
COC(=O)C/C=C\[C@@H]1[C@H]2CCCN3CCC[C@@H](CN1S(=O)(=O)c1cccc(C#N)c1)[C@@H]23 | 543000 nM | 3070 nM | 177 | 2600 nM | 12600 nM | 10500 nM | 2810 nM | 188 | 38.9 | 46.7 | 174
